Bioassay records as filed in PubChem.
CDK5 p35 inh = CDK5/p35 (human) kinase inhibition; Recombinant CDK5/p35, ADP-Glo luminescence, 60 min; Q00535+Q15078; AID 488839; actives 0.01% (n = 330,000); inhibition, % at 10 µM;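 active means highest replicate inhibition of at least 50% and at least 75% of replicates reaching 50%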;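 further: plate controls were DMSO neutral control for no effect and GW8510 at 10 µM for full effect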
GSK3A inh = blocks human GSK-3 alpha kinase. ADP-Glo luminescence, 60 min. inhibition, % at 10 µM. actives 0.1% (n = 320,000);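 active means more than half of replicates show inhibition above 20%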;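 further: GST-tagged GSK-3 alpha with peptide substrate and 25 µM ATP; 0% = DMSO neutral wells and 100% = GW8510 positive control wells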
Target sequence (P49840 whole entry, looked up): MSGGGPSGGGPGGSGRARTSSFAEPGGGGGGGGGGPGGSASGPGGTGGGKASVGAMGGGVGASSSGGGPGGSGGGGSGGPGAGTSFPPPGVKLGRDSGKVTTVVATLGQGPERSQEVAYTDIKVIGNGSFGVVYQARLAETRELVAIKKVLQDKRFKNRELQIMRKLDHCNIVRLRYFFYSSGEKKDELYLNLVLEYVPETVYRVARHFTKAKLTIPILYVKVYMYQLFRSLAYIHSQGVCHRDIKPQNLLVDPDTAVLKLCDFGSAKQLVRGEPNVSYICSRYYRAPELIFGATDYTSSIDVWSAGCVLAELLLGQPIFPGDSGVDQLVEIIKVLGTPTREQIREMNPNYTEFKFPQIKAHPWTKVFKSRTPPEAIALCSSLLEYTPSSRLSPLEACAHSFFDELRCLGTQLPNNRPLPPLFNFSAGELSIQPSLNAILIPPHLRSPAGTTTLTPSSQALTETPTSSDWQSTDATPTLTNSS
Dyrk1A ADPGlo = blocks rat Dyrk1A kinase activity; Q63470; ADP-Glo luminescence, NFATc1 peptide; inhibition, % at 12.5 µM; actives 0.43% (n = 310,000); AID 504441; in the data active means inhibition above about 50%;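 further: plate controls were vehicle with enzyme for no effect and no enzyme for full effect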
STK33 inh = human STK33 kinase inhibition | Q9BYT3 | purified STK33, MBP phosphorylation, ADP-Glo luminescence | inhibition, % at 10 µM | actives 0.073% (n = 320,000) | AID 2661;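 active means inhibition at or above 25%, using the most active replicate where run in duplicate; inactive means inhibition below 25%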
GSK3B inh = inhibitors of human GSK3beta kinase | P49841 | actives 0.038% (n = 300,000) | activity score (negative = inhibition), % at 10 µM | GST-GSK3beta kinase, ADP-Glo luminescence, 60 min; active compounds read low;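 active means more than half of replicate wells score below -50%, meaning over 50% inhibition versus plate controls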;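 further: 0% = median DMSO wells and -100% = median GW8510 positive control wells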
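test system = GST-tagged human GSK3beta kinase, cell-free | reagent = 25 µM ATP with peptide substrate | dosing = one dose of 10 µM per compound | schedule = 60 min reaction, RT | detection = luminescent ADP-Glo measurement of ADP formed | control set = DMSO neutral wells and GW8510 at 20 µM as positive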
Dyrk1A artifact = interferes with ADP-Glo luciferase readout without Dyrk1A. shares compounds with Dyrk1A ADPGlo. ADP-Glo luciferase artifact assay, no Dyrk1A, luminescence. AC50, µM (titrated, usually from 12 µM), inactives show at the top dose activity change, negative = inhibition. 1,300 tested, under 10 active. AID 588348;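 active means fitted half-maximal dose AC50 no more than ten times the top valid tested dose, with luminescence dropping as dose rises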
Numbers without * were called inactive; . = no result shown. Only a selection was taken, and hits are over-represented in it overall.

SMILES | CDK5 p35 inh | GSK3A inh | Dyrk1A ADPGlo | STK33 inh | GSK3B inh | Dyrk1A artifact
COc1ccc(NS(=O)(=O)c2cc3c4c(c2)CCN4C(=O)CC3)c(OC)c1 | -12 | . | 3 | . | 2 | .
Oc1ccccc1/C=N/n1c(-c2ccccc2)n[nH]c1=S | 13 | 10 | 36 | 9 | -1 | .
O=c1cc(-c2ccccc2Cl)oc2c(NS(=O)(=O)c3ccccc3C(F)(F)F)ccc(O)c12 | 0 | 0 | 59* | 0 | -2 | 7%
Fc1ccc(C2Nc3cccc4cccc(c34)N2)cc1 | 2 | 1 | 52* | 0 | 2 | 9%
CSc1nc(-c2cccs2)c(C#N)c(=O)[nH]1 | 0 | 1 | 48 | 1 | 3 | .
COC(=O)c1ccc(CNC(=O)c2ccc(NS(=O)(=O)c3ccc4[nH]c(=O)[nH]c4c3)cc2)cc1 | -1 | 0 | -2 | 0 | -2 | .
CN(c1ccccc1)c1nc(N)c([N+](=O)[O-])c(NC2CCCCC2)n1 | 1 | 1 | -2 | -1 | 3 | .
O=C(O)C1OC(Oc2c(-c3ccc(O)c(O)c3)oc3cc(O)cc(O)c3c2=O)C(O)C(O)C1O (stereo not drawn) | . | 6 | . | 1 | 0 | .
Cc1noc(NS(=O)(=O)c2ccc(N/C=C\C(=O)c3ccc(Br)cc3)cc2)c1C | 0 | -2 | 63* | 3 | 3 | 7%
NC1=NC(=O)/C(=C\c2ccco2)S1 | 2 | 3 | 47 | 3 | -1 | .
COC(=O)c1c(-c2ccc(S(C)(=O)=O)cc2)sc2ccc(OC)cc12 | 1 | -2 | 51* | 0 | . | 10%
O=C(COc1ccccc1Cl)NCCNC(=O)c1ccco1 | 1 | 2 | -9 | 1 | 1 | .
Cc1ccc(NC(=O)CSCC(=O)OC(C)C(=O)Nc2ccccc2C)cc1 (stereo not drawn) | 0 | . | -11 | . | . | .
CCc1cc(=O)oc2cc(C)cc(OCC(=O)N3CCC(C(=O)NC(C)C)(c4ccccc4)CC3)c12 | -1 | 0 | -2 | 1 | -1 | .
Cc1c(C(=O)O)cccc1-n1c(C)cc(/C=N/Nc2ccc([N+](=O)[O-])cn2)c1C | 6 | 35 | 59* | 9 | -9 | 9%
COC(=O)c1sc2cnccc2c1N | 2 | 30 | 58* | 10 | -16 | 9%
COc1ccc(C(=O)NC2CCN(CC(=O)NCc3cccc(OC)c3)CC2)cc1 | 1 | -2 | 1 | -3 | 2 | .
CN1CCCC1CCNc1ccc2oc3ccccc3c(=O)c2c1 (stereo not drawn) | . | 3 | . | 39* | -1 | .
O=C1C(=O)N(CCS(=O)(=O)c2ccccc2)c2ccc(F)cc21 | . | -27 | . | 0 | -2 | .
CCOC(=O)Cn1ccc(NC(=O)COc2ccc(F)cc2)n1 | -1 | 0 | -1 | 0 | 3 | .
COc1ccc(O)c(-c2cc(-c3cccs3)[nH]n2)c1 | 0 | 1 | 70* | 2 | 2 | 8%
CC(C)Oc1ccc(C(CC(=O)NCc2ccco2)c2ccccc2)cc1 (stereo not drawn) | -1 | -2 | 55* | -1 | -2 | 7%
COc1ccc2cc(C(=O)N/N=C/c3cc(OC)c(OC)c(OC)c3)[nH]c2c1 | 1 | 3 | 54* | 0 | -1 | 9%
O=C(CCN1C(=O)/C(=C/c2ccccc2Cl)SC1=S)NC1C=CS(=O)(=O)C1 (stereo not drawn) | 0 | 0 | -6 | 1 | 6 | .
COc1ccc2[nH]c3c(C)c4ccncc4c(C)c3c2c1 | -1 | -1 | 56* | 6 | 3 | 10%
SMILES | CDK5 p35 inh | GSK3A inh | Dyrk1A ADPGlo | STK33 inh | GSK3B inh | Dyrk1A artifact
COc1ccccc1Nc1nc(NCCC(C)C)nc(N)c1[N+](=O)[O-] | . | 16 | . | -4 | -13 | .
CCCCn1c(NCCO)nc2ccccc21 | 0 | 1 | 58* | -2 | 2 | 11%
O=C(Nc1cccc(-c2nc3ncccc3o2)c1)c1cc2ccccc2o1 | 0 | -2 | 56* | 2 | 1 | 8%
CC1CCC(NC(=O)c2cc(S(=O)(=O)N3CCCCC3)c[nH]2)CC1 (stereo not drawn) | 0 | 1 | 57* | -2 | 4 | 8%
COc1ccc(-c2cc(=O)c3c(O)cc(O)cc3o2)cc1 | -2 | 0 | -1 | 0 | . | .
COc1cccc(Nc2ncnc3ccccc23)c1 | 9 | 1 | 73* | 4 | -7 | 9%
CC(C)(C)[C@H]1C=C(C(=O)N2CCN(Cc3ccccc3)CC2)O[C@@H](OCCCCO)C1 | 2 | -1 | 53* | 1 | -6 | 11%
CC(C)OC(=O)CC1C(=O)NCCN1C(=O)COc1ccc(C(C)(C)C)cc1 (stereo not drawn) | 1 | -2 | -5 | -1 | -2 | .
O=C1[C@H]2[C@H](C=CC[C@H]2C(=O)N2CCOCC2)CCN1Cc1ccccc1 | 0 | -1 | 53* | 0 | 2 | 10%
O=C1N=C(N2CCOCC2)S/C1=C/c1cccs1 | 1 | 1 | 25 | -1 | 3 | .
COc1ccc(-c2n[nH]c(=S)n2-c2ccccc2C)cc1OC | 1 | -2 | -2 | -1 | 0 | .
Cc1nc2ccccc2n2c(-c3ccccc3)c3c(=O)n(C)c(=O)n(C)c3c12 | 0 | 59* | -1 | -2 | 0 | .
O=C(O)Cn1cc(/C=c2/sc3nc4ccccc4n3c2=O)c2ccccc21 | -2 | -2 | 47 | 32* | -2 | .
O=C(Nc1nc(-c2ccc3c(c2)OCCO3)cs1)c1ccco1 | 0 | 1 | 73* | 1 | -2 | 6%
O=C1CN(C(=O)C2CCC(=O)N(CCc3ccc(Cl)cc3)C2)CCN1 (stereo not drawn) | 2 | 2 | 54* | -2 | 3 | 6%
Cc1ccnc(Nc2nc(-c3ccc(O)c(O)c3)cs2)c1 | 6 | 8 | 54* | 10 | . | 6%
O=C(Nc1ccccc1)[C@@H]1CC=C[C@@H]2CCN(Cc3ccccc3)C(=O)[C@@H]21 | -3 | -2 | 1 | 1 | -2 | .
CN1CCN(c2cc3c(c4c2[nH]c2ccccc24)C(=O)CC(C)(C)C3)CC1 | 1 | 8 | 56* | 4 | -9 | 10%
O=C(O)c1ccc(N=Nc2c(O)[nH]c3cc(Cl)ccc23)cc1 | 4 | 28 | . | 2 | -27 | .
O=C(Nc1nc2ccc([N+](=O)[O-])cc2s1)C1CCCO1 (stereo not drawn) | 0 | -1 | 66* | 5 | -3 | 8%
Cc1cc(C(=O)N2CCN(S(=O)(=O)c3ccc(C)c(C)c3)CC2)no1 | 0 | . | 2 | . | . | .
O=[N+]([O-])c1ccc2c(c1)C(=NO)c1cc(F)ccc1-2 | 4 | . | 68* | . | . | 12%
COc1ccc(OC)c(NC(=O)c2cccc(NC(=O)c3ccccc3)c2)c1 | 0 | -2 | . | -1 | 0 | .
Cn1c(N=Nc2ccccc2)nc2ccccc21 | 38 | 27 | 29 | 34* | -22 | .
CC(=O)Nc1cccc(NC(=O)c2cc3ccccc3o2)c1 | 2 | -1 | 53* | 5 | -1 | 4%
CCn1c(SCC(=O)NC2CCCC2)nnc1-c1ccncc1 | -1 | -2 | 10 | -1 | 1 | .
O=C1NC(=O)C(c2ccccc2[N+](=O)[O-])=C1Nc1ccc(O)c(Cl)c1 | 66* | . | 87* | 14 | . | 7%
